Key:
[1] = Selectivity index, ratio of IC50 for mouse L929 cells to IC50 for human K-562 cells after 72 hrs by MTT assay; format: toxicity; conditions: L929 cells versus K-562 cells, read-out: Ratio IC50
Procedure, shortened: (§1)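 Both cell types were kept in medium with 10% FBS, 2 mM L-glutamine and penicillin/streptomycin at 37 °C, 5% CO2. Seeding was 0.7 × 10^5 cells per well for HCT-116, 0.1 × 10^6 for the other lines. Cells got compound in DMSO (0.1% final) for 72 h, then 0.5 mg/mL MTT for 3 h, with formazan read at 550 nm. IC50 came from nonlinear regression over three independent experiments in triplicate. SI is the L929 IC50 divided by the cancer-line IC50.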

[2] = tested on: HCT-116; test: Cytotoxicity against human HCT-116 cells assessed as reduction in cell viability after 72 hrs by MTT assay; format: functional, cell-based; conditions: HCT-116, 72 h
Procedure, shortened: (§2)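 Cells were grown in medium with 10% FBS, 2 mM L-glutamine, penicillin and streptomycin at 37 °C, 5% CO2. Seeding per well was 0.1 × 10^6 for leukaemia, PC3, L929 and NCI-H460, and 0.7 × 10^5 for HCT-116. Compounds in DMSO (0.1% final) were applied for 72 h. MTT (0.5 mg/mL) was added for 3 h, formazan dissolved in DMSO, and absorbance read at 550 nm. IC50 by nonlinear regression; three independent experiments in triplicate.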

[3] = tested on: L929; test: Cytotoxicity against mouse L929 cells assessed as reduction in cell viability after 72 hrs by MTT assay; format: cell-based; conditions: L929, 72 h; procedure, shortened: as §2
[4] = tested on: K562; test: Cytotoxicity against human K562 cells assessed as reduction in cell viability after 72 hrs by MTT assay; format: functional, cell-based; conditions: K562, 72 h; procedure, shortened: as §2
[5] = Cytotoxicity against human Lucena1 cells assessed as reduction in cell viability after 72 hrs by MTT assay; format: functional, cell-based; conditions: Lucena 1, 72 h; procedure, shortened: as §2
[6] = Selectivity index, ratio of IC50 for mouse L929 cells to IC50 for human HL-60cells after 72 hrs by MTT assay; format: toxicity; conditions: L929 cells versus HL-60 cells, read-out: Ratio IC50; procedure, shortened: as §1
[7] = Selectivity index, ratio of IC50 for mouse L929 cells to IC50 for human NCI-H460 cells after 72 hrs by MTT assay; format: toxicity; conditions: L929 cells versus NCI-H460 cells, read-out: Ratio IC50; procedure, shortened: as §1
[8] = Selectivity index, ratio of IC50 for mouse L929 cells to IC50 for human PC3 cells after 72 hrs by MTT assay; format: toxicity; conditions: L929 cells versus PC3 cells, read-out: Ratio IC50; procedure, shortened: as §1
[9] = Selectivity index, ratio of IC50 for mouse L929 cells to IC50 for human HCT116 cells after 72 hrs by MTT assay; format: toxicity; conditions: L929 cells versus HCT116 cells, read-out: Ratio IC50; procedure, shortened: as §1
[10] = Selectivity index, ratio of IC50 for mouse L929 cells to IC50 for human Lucena1 cells after 72 hrs by MTT assay
Procedure, shortened: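 Selectivity index is the ratio of IC50 in murine L929 fibroblasts to IC50 in Lucena 1 cells, each measured by 72 h MTT assay (absorbance 550 nm). IC50 values came from nonlinear regression of three independent experiments in triplicate.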

[11] = tested on: HL-60; test: Cytotoxicity against human HL-60 cells assessed as reduction in cell viability after 72 hrs by MTT assay; format: functional, cell-based; conditions: HL-60, 72 h
Procedure, shortened: as §2, with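 “CO2.” for “CO2. Seeding per well was 0.1 × 10^6 for leukaemia, PC3, L929 and NCI-H460, and 0.7 × 10^5 for HCT-116.”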

[12] = Cytotoxicity against albino Swiss mouse peritoneal macrophages assessed as reduction in cell viability incubated for 24 hrs by Presto blue assay; format: tissue-based, Macrophage; conditions: read-out: LC50
Procedure, shortened: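 Primary peritoneal macrophages from Albino Swiss mice were seeded at 2.5 × 10^4 cells per well in RPMI-1640 (pH 7.2, 10% FBS, 2 mM glutamine) and grown 24 h at 37 °C. They were then treated 24 h at 37 °C with compound from DMSO stock (final DMSO ≤0.4%).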

[13] = tested on: PC-3; test: Cytotoxicity against human PC-3 cells assessed as reduction in cell viability after 72 hrs by MTT assay; format: functional, cell-based; conditions: PC-3, 72 h; procedure, shortened: as §2
[14] = tested on: NCI-H460; test: Cytotoxicity against human NCI-H460 cells assessed as reduction in cell viability after 72 hrs by MTT assay; format: functional, cell-based; conditions: NCI-H460, 72 h
Procedure, shortened: as §2, with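 “CO2.” for “CO2. Seeding per well was 0.1 × 10^6 for leukaemia, PC3, L929 and NCI-H460, and 0.7 × 10^5 for HCT-116.”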

[15] = tested on: Trypanosoma cruzi; test: Antitrypanosomal activity against Trypanosoma cruzi Y strain bloodstream trypomastigotes assessed as lysis of parasite in presence of 5 % mouse blood incubated for 24 hrs by Neubauer chamber method; format: functional, organism-based
Procedure, shortened: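 Y strain bloodstream trypomastigotes came from infected albino mice at peak parasitaemia, purified by differential centrifugation, in RPMI at 10^7 cells/mL with 10% mouse blood. They were mixed 1:1 with compound at twice the final concentration (5% blood final), 24 h at 4 °C, with DMSO ≤0.4% final. Neubauer chamber counting; IC50 is 50% lysis; at least three independent experiments.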

[16] = Selectivity index, ratio of LC50 for cytotoxicity against albino Swiss mouse peritoneal macrophages to IC50 for Antitrypanosomal activity against Trypanosoma cruzi Y strain bloodstream trypomastigotes assessed as lysis of parasite in presence of 5 % mouse blood; format: toxicity
Procedure, shortened: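 Y-strain bloodstream trypomastigotes came from infected albino mice at peak parasitaemia and were purified by differential centrifugation. They were resuspended at 10^7/mL in RPMI with 10% mouse blood and mixed 1:1 with compound at twice the final concentration (DMSO ≤0.4%). Incubation was 24 h at 4 °C (5% blood per footnote).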

[17] = tested on: Trypanosoma cruzi; test: Antitrypanosomal activity against Trypanosoma cruzi Y strain bloodstream trypomastigotes assessed as lysis of parasite in absence of mouse blood incubated for 24 hrs by Neubauer chamber method; format: functional, organism-based
Procedure, shortened: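 T. cruzi Y strain bloodstream trypomastigotes came from infected albino mice at peak parasitaemia and were purified by differential centrifugation. They were exposed to compounds for 24 h at 37 °C without blood. Parasites were counted in a Neubauer chamber, and IC50 is the concentration lysing 50% of parasites. Values are mean ± SD of at least three independent experiments.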

[18] = Selectivity index, ratio of LC50 for cytotoxicity against albino Swiss mouse peritoneal macrophages to IC50 for Antitrypanosomal activity against Trypanosoma cruzi Y strain bloodstream trypomastigotes assessed as lysis of parasite in absence of mouse blood; format: toxicity
Procedure, shortened: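 Y-strain bloodstream trypomastigotes came from infected albino mice at peak parasitaemia and were purified by differential centrifugation into RPMI. They were exposed 24 h at 37 °C without blood to compound (DMSO ≤0.4%).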

| SMILES | selectivity ratio at 72 h [1] | IC50 [2] [µM] | IC50 [3] [µM] | IC50 [4] [µM] | IC50 [5] [µM] | selectivity ratio at 72 h [6] | selectivity ratio at 72 h [7] | selectivity ratio at 72 h [8] | selectivity ratio at 72 h [9] | Ratio IC50 [10] | IC50 [11] [µM] | CC50 at 24 h [12] [µM] | IC50 [13] [µM] | IC50 [14] [µM] | IC50 [15] [µM] | selectivity ratio [16] | IC50 [17] [µM] | selectivity ratio [18] |
| --- | --- | --- | --- | --- | --- | --- | --- | --- | --- | --- | --- | --- | --- | --- | --- | --- | --- | --- |
| Cc1ccc(S(=O)(=O)n2cc(COC3=C/C(=N\c4ccc(I)cc4)c4ccccc4C3=O)nn2)cc1 | 1.5 | > 16.4 | > 16.4 | 10.8 | 2.9 | 2.6 | 1 | 1 | 1 | 5.6 | 6.31 | > 100 | > 16.4 | > 16.4 | > 500 |  |  |  |
| COc1ccc(/N=C2\C=C(OCc3cn(S(=O)(=O)c4ccc(C)cc4)nn3)C(=O)c3ccccc32)cc1 | 1 | 7.43 | > 20 | > 20 | 4.58 | 3.3 | 2.6 | 1 | 2.9 | 5.4 | 6.96 | 44.3 | > 20 | 8.39 | > 500 | > 11.3 |  |  |
| Cc1ccc(S(=O)(=O)n2cc(COC3=C/C(=N\c4ccc(Cl)cc4)c4ccccc4C3=O)nn2)cc1 | 2 | 9.44 | > 20 | 9.8 | 3.16 | 2.8 | 1.6 | 1 | 2 | 6.1 | 6.92 | > 100 | > 20 | 12.1 | > 500 |  |  |  |
| O=C(Cn1ccnc1[N+](=O)[O-])NCc1ccccc1 [BENZNIDAZOLE] |  |  |  |  |  |  |  |  |  |  |  | > 4000 |  |  |  | > 38.6 | 9.7 | > 413 |
| Cc1cccc(SC2=CC(=O)C(=O)c3ccccc32)c1 | 2.2 | 19.6 | > 20 | 16.2 | 12.7 | 6.6 | 1 | 1 | 1.8 | 2.8 | 5.42 | 67.3 | > 20 | > 20 | 65.6 | 1.03 | 4.6 | 14.6 |
| Cc1ccc(S(=O)(=O)n2cc(COC3=C/C(=N\c4ccc(F)cc4)c4ccccc4C3=O)nn2)cc1 | 2.6 | 5.75 | > 20 | 7.7 | 6.58 | 2.6 | 2.7 | 9.8 | 3.5 | 3 | 7.52 | 26.9 | 2.03 | 7.36 | > 500 | > 18.6 |  |  |
| Cc1ccc(S(=O)(=O)n2cc(COC3=C/C(=N\c4ccccc4)c4ccccc4C3=O)nn2)cc1 | 1.7 | 5.37 | > 20 | 12.2 | 3.67 | 3.1 | 2.9 | 1 | 3.8 | 5.6 | 6.71 | 80.8 | > 20 | 7.22 | > 500 | > 6.19 |  |  |
| CC(=O)c1ccc(/N=C2\C=C(OCc3cn(S(=O)(=O)c4ccc(C)cc4)nn3)C(=O)c3ccccc32)cc1 | 1.9 | 6.27 | 10.8 | 5.52 | 6.46 | 2 | 0.7 | 2.7 | 1.7 | 1.7 | 5.3 | 40.6 | 3.91 | 15.8 | > 500 | > 12.3 |  |  |
| Cc1ccc(SC2=CC(=O)C(=O)c3ccccc32)cc1 | 1.8 | > 20 | > 20 | 14.9 | 12.8 | 6.6 | 0.8 | 0.8 | 1.3 | 2.1 | 4.14 | 81.4 | > 20 | > 20 | 88.7 | 0.92 | 3.4 | 23.9 |
| COc1ccc(SC2=CC(=O)C(=O)c3ccccc32)cc1 | 2.5 | > 20 | > 20 | 13.3 | > 20 | 3.6 | 1 | 1 | 1 | 1 | 9.38 | 41.5 | > 20 | > 20 | 112 | 0.37 | 3.9 | 10.6 |
| Cc1ccc(/N=C2\C=C(OCc3cn(S(=O)(=O)c4ccc(C)cc4)nn3)C(=O)c3ccccc32)cc1 | 2.9 | 3.61 | 17.7 | 6.22 | 1.44 | 3.3 | 2.2 | 6.7 | 4.9 | 12.3 | 5.42 | 88.5 | 2.65 | 8.02 | > 500 | > 5.65 |  |  |
